ChEMBL document CHEMBL1125600, “Sulfonylbenzoyl-nitrostyrenes: potential bisubstrate type inhibitors of the EGF-receptor tyrosine protein kinase” (J Med Chem, 1991)

What was measured:
[1] = Antiproliferative activity tested by using EGF- stimulated cellular proliferation of balb/MK mouse epidermal keratinocytes (balb/MK cells)
[2] = biological target: Tyrosine-protein kinase ABL (Homo sapiens, UniProt P00519+P42684); assay: Inhibition of recombinant v-Abl tyrosine kinase.; format: protein assay
How it was run: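 The reaction contained 20 mM Tris pH 7.5, 10 mM MgCl2, 10 µM [γ-32P]ATP and about 50 ng enzyme. Compounds were in DMSO. Reactions were stopped with trichloroacetic acid and aliquots were spotted on P81 paper.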

[3] = biological target: Epidermal growth factor receptor (Homo sapiens, UniProt P00533); assay: Inhibition of the epidermal growth factor receptor expressed in A431 cell line
Sequence of Epidermal growth factor receptor (P00533 whole entry): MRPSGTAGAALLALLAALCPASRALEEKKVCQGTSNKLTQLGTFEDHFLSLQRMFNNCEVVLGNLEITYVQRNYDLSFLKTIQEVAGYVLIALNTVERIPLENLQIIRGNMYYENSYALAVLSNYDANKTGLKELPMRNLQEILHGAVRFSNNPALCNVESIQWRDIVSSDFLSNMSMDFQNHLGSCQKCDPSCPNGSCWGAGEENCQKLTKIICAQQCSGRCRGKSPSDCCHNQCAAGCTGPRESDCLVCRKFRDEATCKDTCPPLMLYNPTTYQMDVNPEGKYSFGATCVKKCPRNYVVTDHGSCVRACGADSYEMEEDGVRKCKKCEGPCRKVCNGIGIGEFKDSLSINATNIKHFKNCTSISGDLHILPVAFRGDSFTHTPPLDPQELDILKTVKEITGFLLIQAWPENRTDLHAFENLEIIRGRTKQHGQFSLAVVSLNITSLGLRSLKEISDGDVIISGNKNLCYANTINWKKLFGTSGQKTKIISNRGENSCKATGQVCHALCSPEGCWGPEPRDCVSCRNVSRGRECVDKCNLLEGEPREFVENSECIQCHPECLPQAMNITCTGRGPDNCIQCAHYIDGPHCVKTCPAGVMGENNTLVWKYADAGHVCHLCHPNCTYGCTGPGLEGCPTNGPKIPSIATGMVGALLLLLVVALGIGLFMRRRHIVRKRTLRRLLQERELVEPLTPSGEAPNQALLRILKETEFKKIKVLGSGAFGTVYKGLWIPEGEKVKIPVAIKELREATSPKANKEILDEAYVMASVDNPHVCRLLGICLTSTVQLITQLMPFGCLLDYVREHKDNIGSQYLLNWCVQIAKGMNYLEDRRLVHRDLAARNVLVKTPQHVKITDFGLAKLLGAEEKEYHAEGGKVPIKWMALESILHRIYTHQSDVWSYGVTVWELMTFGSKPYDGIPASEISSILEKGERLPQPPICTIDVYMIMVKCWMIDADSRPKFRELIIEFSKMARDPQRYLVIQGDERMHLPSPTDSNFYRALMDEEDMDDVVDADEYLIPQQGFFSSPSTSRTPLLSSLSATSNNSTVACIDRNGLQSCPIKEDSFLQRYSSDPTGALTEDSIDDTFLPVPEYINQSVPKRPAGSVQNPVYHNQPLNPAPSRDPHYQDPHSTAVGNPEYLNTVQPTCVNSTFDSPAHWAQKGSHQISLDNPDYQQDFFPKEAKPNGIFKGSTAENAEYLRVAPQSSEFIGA

[4] = Inhibition of the protein kinase C.

Structure (SMILES) | IC50 [2] [µM] | IC50 [3] [µM] | IC50 [4] [µM] | IC50 [1] [µM]
O=[N+]([O-])/C=C/c1ccc(O)cc1 | > 100 | 10.1 | > 500 | 4.8
COc1cc(/C=C/[N+](=O)[O-])ccc1O | > 100 | 7.9 | > 500 | 3.5
C[C@@H](NC(=O)c1ccc(S(=O)(=O)Oc2ccc(/C=C/[N+](=O)[O-])cc2)cc1)C(=O)N[C@H](C)C(=O)NCCNC(=O)OC(C)(C)C |  | > 50 | > 500 | > 50
NCCNC(=O)c1ccc(S(=O)(=O)Oc2ccc(/C=C/[N+](=O)[O-])cc2)cc1 | 5 | 5.4 | 60 | 32
C[C@@H](NC(=O)c1ccc(S(=O)(=O)Oc2ccc(/C=C/[N+](=O)[O-])cc2)cc1)C(=O)N[C@H](C)C(=O)NCCN | 15 | 17 | 250 | > 50
C[C@@H](NC(=O)[C@@H](C)NC(=O)c1ccc(S(=O)(=O)Oc2ccc(/C=C/[N+](=O)[O-])cc2)cc1)C(=O)O | 35 | 7 | > 100 | > 50
C[C@@H](NC(=O)c1ccc(S(=O)(=O)Oc2ccc(/C=C/[N+](=O)[O-])cc2)cc1)C(=O)N[C@H](C)C(=O)OC(C)(C)C | > 100 | 40 | > 450 | 2.7
CC(C)(C)OC(=O)NCCNC(=O)c1ccc(S(=O)(=O)Oc2ccc(/C=C/[N+](=O)[O-])cc2)cc1 | > 100 | 1.4 | 320 | 4.8
COc1cc(/C=C/[N+](=O)[O-])ccc1OS(=O)(=O)c1ccc(C(=O)OC[C@H]2O[C@@H](n3cnc4c(N)ncnc43)[C@H](O)[C@@H]2O)cc1 | 100 | 0.5 | 10 | 45
Nc1ncnc2c1ncn2[C@@H]1O[C@H](COC(=O)c2ccc(S(=O)(=O)Oc3ccc(/C=C/[N+](=O)[O-])cc3)cc2)[C@@H](O)[C@H]1O | > 100 | 0.6 | 13 | 61
CCCCNC(=O)c1ccc(S(=O)(=O)Oc2ccc(C=O)cc2)cc1 |  | > 100 |  | > 50
CCCCNC(=O)c1ccc(S(=O)(=O)Oc2ccc(/C=C/[N+](=O)[O-])cc2)cc1 | > 100 | 4.8 | > 500 | 3.8
C/C(=C\c1ccc(O)c(O)c1)[N+](=O)[O-] | 100 | 9.4 | > 500 | 2.1
CC(C)(C)NC(=O)c1ccc(S(=O)(=O)Oc2ccc(/C=C/[N+](=O)[O-])cc2)cc1 | > 100 | 1.3 | 340 | 2.1
O=[N+]([O-])/C=C/c1ccc(O)c(O)c1 | 100 | 8.8 | > 500 | 2.9

Continued, in another order:

IC50 [2] [µM] | IC50 [3] [µM] | IC50 [4] [µM] | Structure (SMILES) | IC50 [1] [µM]
40 | 2.8 | > 500 | COc1cc(/C=C/[N+](=O)[O-])ccc1OS(=O)(=O)c1ccc(C(=O)O)cc1 | 35
27 | 0.054 | 500 | O=C(O)c1ccc(S(=O)(=O)Oc2ccc(/C=C/[N+](=O)[O-])cc2)cc1O | > 50
35 | 0.4 | 290 | CNC(=O)c1ccc(S(=O)(=O)Oc2ccc(/C=C/[N+](=O)[O-])cc2)cc1 | 5.2
> 100 | 1.8 |  | COC(=O)c1ccc(S(=O)(=O)Oc2ccc(/C=C/[N+](=O)[O-])cc2)cc1O | 5.7
100 | 1 | > 500 | O=C(O)c1ccc(S(=O)(=O)Oc2ccc(/C=C/[N+](=O)[O-])cc2)cc1 | > 50
> 100 | 1.5 | > 500 | COC(=O)c1ccc(S(=O)(=O)Oc2ccc(/C=C/[N+](=O)[O-])cc2)cc1 | 12
100 | 0.31 | > 500 | O=C(O)c1ccc(S(=O)(=O)Oc2ccc(/C=C/[N+](=O)[O-])cc2)c(O)c1 | > 50
 | 4 | > 500 | CNC(=O)c1ccc(S(=O)(=O)Oc2ccc(/C=C(\C)[N+](=O)[O-])cc2OC)cc1 | 2.1
